Compounds with a hit are over-represented: about 1.2% of the library has one in this group of screens.
NPR2 activator: GC-B (human) receptor activation; P20594; HEK293-GC-B cells, CNP EC30, cGMP TR-FRET; 0% at EC30 CNP, 100% saturating CNP; activation, % at 10 µM; 370,000 tested, 0.11% active;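 active = activation at 10 µM reaching about 35% in either raw or pattern-adjusted values, limit read from the data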
ARFGAP1 inhibitor: inhibitors of rat ARFGAP1. Q62848. Arfgap1-stimulated ARF1 GTP hydrolysis, GDP FP detection. inhibition, % at 16.5 µM. 360,000 tested, 0.26% active. AID 651572;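 active = inhibition above a per-plate limit, mean inhibition of low control wells plus 3 SD, cut at about 25% in these data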
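System: truncated rat Arfgap1 GAP domain / Medium: HEPES-based buffer, pH 7.5 / Also added: N-terminally truncated human ARF1-GTP substrate / Incubation: enzyme reaction 120 min at 25 °C after 20 min preincubation / Measured by: FP of antibody-bound GDP Alexa 633 tracer, ex 620/em 688 nm / Replicates: singlicate, each compound tested once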
ASAP1 GAP inh: inhibitors of human ASAP1 ArfGAP activity. Q9ULH1. ASAP1-stimulated ARF1 GTP hydrolysis, GDP FP detection. inhibition, % at 16.5 µM. 360,000 tested, 0.19% active. AID 624377; in the data active = inhibition above about 25%
CTSL1 counter: cathepsin L1 inhibition, PFM18AAP counter-screen | recombinant F. hepatica cathepsin L1, Z-Leu-Arg-MCA fluorescence | inhibition, % at 5.96 µM | 300,000 tested, 0.49% active | AID 1906;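 active = inhibition above the mean of all tested compounds plus 3 SD, set per screening campaign, cut at about 17% in these data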
core dimer inh: blocks dimerization of HCV core protein; TR-FRET GST/Flag-core106 dimerization, 1536-well; inhibition, % at 5 µM; 300,000 tested, 0.33% active;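 active = inhibition above the mean of all tested compounds plus 3 SD, set per screening campaign, cut at about 45% in these data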
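assay system = GST-tagged and Flag-tagged HCV core protein residues 1-106 | controls = unlabelled core106 and no-GST-core106 wells | incubation = compound-protein-antibody incubation 4 h at 22.5 °C | probe or stimulus = Eu donor and XL665 acceptor anti-tag antibodies | read-out = % inhibition based on acceptor/donor emission ratio | signal = TR-FRET 671 and 617 nm emission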
NPR1 activator: GC-A (human) enzyme activation; AID 1671463; 370,000 tested, 0.14% active; P16066; activation, % at 10 µM; HEK293 GC-A cells, cGMP TR-FRET, EC30 ANP; 0% at EC30 ANP, 100% saturating ANP; in the data active = activation above about 40%
Of the large screens only hits and unclear results are named; the others gave an inactive call.

CC1=Nc2nc(N3CCCCC3)c(C#N)c3c4c(nc(c23)N1)N(c1ccc(C(C)C)cc1)C(=O)C4	core dimer inh 46.2
CC(C)C[C@H](NC(=O)OC(C)(C)C)C(=O)N[C@@H](CO)[C@H](O)[C@@H]1C[C@@H]1C(=O)NC1CC1	CTSL1 counter 20
CCOC(=O)N1CCN(C(=O)Nc2cccc3ccccc23)CC1	CTSL1 counter 17.4
Nc1[nH]n2c(=O)cc(-c3ccccc3)nc2c1N=Nc1ccc(S(N)(=O)=O)cc1	none
CCCCCCn1c(Br)nc2c1c(=O)n(C)c(=O)n2C	CTSL1 counter 35
N#Cc1c(NC(=O)COC(=O)C2CC3C=CC2C3)oc(-c2ccccc2)c1-c1ccccc1 (stereo not given)	core dimer inh 69
CC1=C(C(=O)OCc2ccccc2)C(c2ccsc2)C(C#N)=C(N)O1 (stereo not given)	none
O=C(CCC(=O)c1ccc[nH]1)c1ccc(Cl)cc1	core dimer inh 52.6
c1ccc(-c2ncc(CN3CCN(c4ccccn4)CC3)[nH]2)cc1	none
CC(/C=C1\SC(=S)N(NC(=O)c2ccc(C)cc2)C1=O)=C\c1ccccc1	core dimer inh 66.5 (no result: NPR2 activator, ARFGAP1 inhibitor, ASAP1 GAP inh, NPR1 activator)
C=CCn1c(=O)c2c3c(sc2n2c(Nc4ccccc4)nnc12)CCCC3	none
CCc1cccc(CC)c1NC(=O)COC(=O)c1cccc(-c2ccc(OC(C)=O)cc2)c1	none
COc1ccc(NC(=O)CS(=O)CC(=O)N2CCN(C3CCCC3)CC2)cc1 (stereo not given)	none
O=C(NCCc1ccccc1)c1cccs1	none
CC(C)c1ccc(C2CC(c3ccc(Br)cc3)=NN2C(N)=S)cc1 (stereo not given)	CTSL1 counter 20
CC1Cc2ccccc2N1Cc1cc(=O)n2ccsc2n1 (stereo not given)	core dimer inh 68
CCO/C=C1/C(=O)N(Cc2ccccc2)C(=O)c2ccccc21	ASAP1 GAP inh 31.4
Cc1c(C(=O)N/N=C/c2ccccc2)sc(=S)n1C	ARFGAP1 inhibitor 25.8
N#CC1=C(N)Oc2n[nH]c(-c3ccccc3)c2C1c1cccnc1 (stereo not given)	none
Cc1ccc(OCC(=O)Nc2oc(-c3ccccc3)c(-c3ccccc3)c2C#N)cc1	core dimer inh 47
O=C(CSc1ccccn1)NCc1ccc2c(c1)OCO2	CTSL1 counter 17.1
Cc1c(C(=O)N2CCOCC2)sc(NC(=O)CCl)c1C#N	CTSL1 counter 17.5
Cc1cc(=O)oc2cc(OCC(=O)Nc3c(C)n(C)n(-c4ccccc4)c3=O)c(Cl)cc12	none (no result: CTSL1 counter, core dimer inh)
CNc1cc(=O)n(C)c(=O)n1-c1ccccc1	CTSL1 counter 31.2
COc1ccc(S(=O)(=O)Nc2ccccc2C(=O)OC2CCCN(C)C2)cc1OC (stereo not given)	CTSL1 counter 27.4
CCN1C(=O)C(O)(CC(=O)/C=C/C=C/c2ccccc2)c2ccccc21 (stereo not given)	CTSL1 counter 21.6
O=C1Nc2ccccc2N2CCCC12 (stereo not given)	CTSL1 counter 71.0 (no result: NPR2 activator, ARFGAP1 inhibitor, ASAP1 GAP inh, NPR1 activator)
CCOC(=O)N1CCC(N2Cc3cccc(C(=O)NCc4ccc(OC)cc4)c3C2=O)CC1	none (no result: NPR2 activator, ARFGAP1 inhibitor, ASAP1 GAP inh, NPR1 activator)
Cc1cc(C2=NNC(=NC3CCCCC3)SC2)c(C)n1-c1c(C)n(C)n(-c2ccccc2)c1=O	core dimer inh 65
Cc1nnc2sc(SCC(=O)N3CCC(C)CC3)nn2c1=O	CTSL1 counter 47.3
Cc1ccc2c(CC(=O)O)coc2c1	none
CCCCN(C)CC(O)Cn1cc(/C=C/C(=O)c2ccc(C)cc2)c2ccccc21 (stereo not given)	none
COc1ccc(-c2oc(NC(=O)CCl)c(C#N)c2-c2ccc(OC)cc2)cc1	CTSL1 counter 61
COc1ccc(COc2cc(-c3cccc(OC)c3)nc3ccc(NC(=O)c4cccnc4)cc23)cc1	NPR2 activator 57.3, NPR1 activator 52.1
Cc1cccc2sc(NC(=O)CCNC(=O)c3ccco3)nc12	none (no result: CTSL1 counter, core dimer inh)
C#CC(=O)N(c1ccc(OC)cc1OC)C(C(=O)NC1CCCC1)c1cccs1 (stereo not given)	CTSL1 counter 29.5
CC(C)(C)NC(=S)N1CCC(C(=O)c2ccc(F)cc2)CC1	none
Cc1c(NC(=O)COc2cccc(Cl)c2Cl)c(=O)n(-c2ccccc2)n1C	CTSL1 counter 23
COc1ccc(NC(=O)C(c2ccc(C(F)(F)F)cc2)n2c(=O)c(-c3ccco3)nc3ccccc32)cc1 (stereo not given)	none (no result: CTSL1 counter, core dimer inh)
Cc1nn(-c2ccccc2)c(C)c1/C=N/NC(=O)CSc1nc2ccccc2c(=O)n1-c1ccc(Br)cc1	core dimer inh 59
COc1ccc(-c2nsc(C(=O)N(c3ccc(F)cc3)C(C(=O)NC3CCCC3)c3ccc(OC)cc3)c2N)cc1 (stereo not given)	core dimer inh 52.6
Cc1cc(C(=O)CCl)c(C)n1CCc1ccc(F)cc1	CTSL1 counter 23.5
CCC(=O)OCCNc1cc(Sc2nc3ccccc3[nH]2)c2nonc2c1[N+](=O)[O-]	NPR1 activator 42.9
CC(=O)Nc1ccc(NC2=C/C(=N/S(=O)(=O)c3cccs3)c3ccccc3C2=O)cc1	CTSL1 counter 102.2
CCc1cccc(C)c1NC(=O)CCOc1ccccc1	none
COc1cccc(OCC(O)CN2CCC(CN3C(=O)c4cccc5cccc(c45)C3=O)CC2)c1 (stereo not given)	CTSL1 counter 33.2
C=CCn1c2ccccc2c2nnc(SCCN3CCCCC3)nc21	none
O=C(CCC1CCCC1)N=C1SC2CS(=O)(=O)CC2N1c1ccccc1F (stereo not given)	none
CCOC(=O)c1c(S(=O)(=O)NCC(C)c2ccccc2)c(C)n(C)c1C (stereo not given)	none
C[C@@H](C(=O)O)[C@@H]1C[C@@]1(C)[C@@H](NC(=O)OCc1ccccc1)c1ccccc1	none
COc1ccc(N2Cc3cccc(C(=O)NC(C)CCc4ccco4)c3C2=O)cc1 (stereo not given)	core dimer inh 62.8
COc1cccc(N2CCN(S(=O)(=O)c3cc4c(cc3C)N(C)CCO4)CC2)c1	none
CC[C@H](C)/C=C(C)/C=C/C(=O)Cc1cc(O)c(C)c(O)c1C=O	core dimer inh 67
O=Cc1cn(-c2ccc(F)cc2)c2ccccc12	none
CCc1nnc(/N=C/c2c(O)n(-c3ccc(Cl)cn3)c(=O)c3ccccc23)s1	none
O=C(NN=C1CCCCCC1)c1ccc(Br)o1	none
CC(C)(C)n1cnc2cc(NC(=O)c3ccco3)ccc21	none
O=C(/C=C/C=C/c1ccccc1)CC1(O)C(=O)N(CCc2ccccc2)c2ccccc21 (stereo not given)	CTSL1 counter 18.0
CC1(C)CC(NC(=O)Cc2ccccc2[N+](=O)[O-])CC(C)(C)N1	none
CC(C)CNC(=S)N1CCC(c2nc(-c3ccc(F)cc3)no2)CC1	none
COc1cccc([C@@H]2CC=C(C(=O)O)[C@H](c3ccc(Cl)cc3)N2S(=O)(=O)c2ccc(C)cc2)c1	none
CC1=NN(C(=O)CCc2ccccc2)C(c2ccccc2)C1 (stereo not given)	none
O=S(=O)(c1ccc2c(c1)C(=NO)c1cc(S(=O)(=O)N3CCCCC3)ccc1-2)N1CCCCC1	core dimer inh 48.4

Bioassay records deposited in PubChem BioAssay by several laboratories.
